KCC2 mod – KCC2 (human) Cl- transport modulation; actives 2.2% (n = 190,000); Q9H2X9; B-score of Tl+ flux slope (higher = more flux/activation; lower = inhibition) at 10 µM; KCC2 cells, thallium flux FluoZin-2 fluorescence; AID 1456;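 active means thallium flux slope and its plate-corrected score both differing from the plate sample mean at a set confidence after two filtering rounds, in either direction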;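 further: slope of fluorescence scaled to starting intensity during 10 to 20 s after thallium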
KCNK9 block – inhibitors of human KCNK9 two-pore domain potassium channel; B-score at 10 µM; Q9NPC2; HEK293 KCNK9, FluxOR thallium flux fluorescence; hits give low values; AID 488922; actives 1.2% (n = 310,000);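 active means ratio B-score over 3 SD below the library mean, with starting fluorescence within 5 SD of its mean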;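 further: negative B-score means less thallium flux so channel inhibition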
KCNK3 inh – human KCNK3 channel inhibition, primary screen. O14649. actives 0.84% (n = 340,000). CHO-KCNK3 thallium flux, FluxOR fluorescence; hits give low values. B-score at 10 µM;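 active means B-score under library mean minus 4 SD, starting fluorescence ratio at most library mean plus 5 SD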;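 further: more negative B-score means stronger inhibition of thallium flux through KCNK3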
KCNQ1 block – blocks the human KCNQ1 potassium channel; actives 1.3% (n = 310,000); CHO-K1 KCNQ1, FluxOR thallium flux fluorescence; hits give high values; AID 2642; B-score at 10 µM;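 active means compounds whose thallium flux B-score, printed positive for inhibition, exceeds three library SD while starting fluorescence stays within three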;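 further: channel opened by potassium depolarization with thallium stimulus after 20 min compound exposure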
KCNQ1 act – potentiators or activators of human KCNQ1 potassium channel; P51787; CHO-K1 KCNQ1, thallium flux FluxOR fluorescence; hits give high values; B-score at 10 µM; actives 0.35% (n = 310,000); AID 2648;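 active means fluorescence ratio B-score, a plate-corrected score, at least three library SD, with initial intensity B-score within 5 SD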
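System: Stable KCNQ1 CHO-K1 line | Incubation: 90 min dye loading and 20 min compound exposure, both at room temperature | Measure: Ratio B score | Medium: Assay buffer for compound exposure, DMSO matched across wells | Compound dosing: Single-concentration screen | Probe or stimulus: K+/Tl+ depolarizing stimulus | Measured by: Kinetic FluxOR fluorescence, 10 s baseline plus 110 s post-stimulus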
hERG rescue – shields human hERG channel from block by proarrhythmic agents; Q12809; CHO-hERG, FluxOR thallium flux, dofetilide IC70 present; activation (rescue from dofetilide block), less the hit threshold, % at 10 µM; actives 0.51% (n = 310,000); AID 1511;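 active means activation above the mean of controls blocked by dofetilide plus 5 SD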;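 further: thallium influx through hERG after potassium depolarization seen as dye fluorescence rise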
Target sequence (Q12809 whole entry, looked up): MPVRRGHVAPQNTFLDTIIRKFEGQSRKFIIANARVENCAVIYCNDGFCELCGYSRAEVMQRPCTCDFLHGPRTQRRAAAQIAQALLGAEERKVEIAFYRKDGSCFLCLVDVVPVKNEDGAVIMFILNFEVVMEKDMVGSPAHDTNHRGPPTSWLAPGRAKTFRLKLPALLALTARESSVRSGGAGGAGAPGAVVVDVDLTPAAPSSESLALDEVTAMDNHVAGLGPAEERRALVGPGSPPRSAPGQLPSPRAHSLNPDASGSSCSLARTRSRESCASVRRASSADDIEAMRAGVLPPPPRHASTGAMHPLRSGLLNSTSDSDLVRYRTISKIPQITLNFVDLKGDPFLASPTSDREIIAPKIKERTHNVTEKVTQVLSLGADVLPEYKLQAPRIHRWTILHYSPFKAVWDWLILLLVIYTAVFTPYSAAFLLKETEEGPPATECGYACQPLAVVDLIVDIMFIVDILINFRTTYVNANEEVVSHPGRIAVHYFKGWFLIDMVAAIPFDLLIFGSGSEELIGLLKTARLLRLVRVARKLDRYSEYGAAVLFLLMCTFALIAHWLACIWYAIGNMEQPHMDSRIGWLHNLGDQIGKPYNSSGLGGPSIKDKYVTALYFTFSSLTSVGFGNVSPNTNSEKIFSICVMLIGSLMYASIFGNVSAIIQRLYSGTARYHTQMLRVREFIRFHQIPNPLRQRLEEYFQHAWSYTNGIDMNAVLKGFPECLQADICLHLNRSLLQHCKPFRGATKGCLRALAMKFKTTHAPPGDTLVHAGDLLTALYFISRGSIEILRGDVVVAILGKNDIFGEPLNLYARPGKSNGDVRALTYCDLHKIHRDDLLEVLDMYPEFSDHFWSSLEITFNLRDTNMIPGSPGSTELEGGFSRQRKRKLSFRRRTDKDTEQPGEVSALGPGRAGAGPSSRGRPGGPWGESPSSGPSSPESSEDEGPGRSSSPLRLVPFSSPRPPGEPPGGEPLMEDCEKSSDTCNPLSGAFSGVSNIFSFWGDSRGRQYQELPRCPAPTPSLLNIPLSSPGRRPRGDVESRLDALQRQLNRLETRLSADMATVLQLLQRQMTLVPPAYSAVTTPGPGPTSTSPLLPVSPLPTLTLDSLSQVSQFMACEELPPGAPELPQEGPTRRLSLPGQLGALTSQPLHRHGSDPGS
KCC2 sec1 – confirmation of human KCC2 transport modulators; actives 15% (n = 3,700); shares compounds with KCC2 mod; HEK293-KCC2, thallium flux, FluoZin2 fluorescence; hits give high values; AID 1713; normalised thallium flux (F/F0 slope) at 10 µM;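 active means thallium flux slope above the same plate's solvent-only control mean plus 3 SD; inconclusive means the two replicate wells disagree; inactive means no significant difference from solvent-only control wells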
KCC2 bumet counter – bumetanide-insensitive thallium flux in KCC2 cells with ouabain, counter-screen; AID 1714; HEK293-KCC2 + bumetanide/ouabain, thallium flux FluoZin2; hits give high values; normalized thallium flux at 10 µM; actives 49% (n = 3,700); shares compounds with KCC2 mod;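 active means thallium entry rate above the same plate's blocked-transporter control wells by more than 3 SD; inconclusive means the two repeat wells disagree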;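 further: raw slope of fluorescence over initial fluorescence between 10 and 20 s after thallium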
KCC2 secondary2 – confirmation of human KCC2 transport modulators | normalized thallium flux at 10 µM | shares compounds with KCC2 mod | actives 23% (n = 3,700) | HEK293-KCC2, thallium flux FluoZin2 fluorescence; actives lie on both sides; F/F0 rise rate, 10–20 s post-thallium;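 active means thallium flux slope more than 3 SD above or below the plate's solvent-only control mean, mostly below; inconclusive means the two repeat wells disagreed; inactive means no significant shift from solvent-only controls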
HEK counter1 – parental HEK flux effect, counter-screen; shares compounds with KCC2 mod; HEK293 parental cells, thallium flux FluoZin2, ouabain; baseline-ratio fluorescence slope, 10–20 s after thallium; thallium flux rate (normalised fluorescence) at 10 µM; actives 46% (n = 3,700);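 active means thallium flux rate significantly above the same plate's solvent-only control wells, beyond their mean plus 3 SD; inconclusive means the two replicate wells gave conflicting results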
KCC2 retest ouab – confirmation of human KCC2 modulators with ouabain | shares compounds with KCC2 mod | HEK293-KCC2, thallium flux FluoZin2 fluorescence; bidirectional: low = inhibitor, high = activator | raw Tl+ flux slope (below DMSO = inhibition, above = activation) at 10 µM | actives 48% (n = 3,700) | AID 1717;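 active means thallium flux slope beyond 3 SD from same-plate DMSO control mean in most replicates, usually higher, sometimes lower; inconclusive means repeat tests gave conflicting results; inactive means no significant difference from controls in most replicates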;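 further: slope of initial-normalized fluorescence between seconds 10 and 20 after thallium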
HEK293 Tl flux2 – counter-screen for KCC2 modulators: effect in parental HEK293 cells; AID 1718; shares compounds with KCC2 mod; actives 33% (n = 3,700); thallium flux slope at 10 µM; thallium flux FluoZin-2 fluorescence slope;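 active means thallium flux slope above the same plate's solvent-control mean plus 3 SD in both duplicate wells; inconclusive means duplicate wells that disagreed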;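 further: run without ouabain in cells lacking the KCC2 cotransporter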
A number is an active result; . = inactive; ? = inconclusive; / = not tested or not shown. An excerpt weighted towards active compounds, which were near 4.1% of everything screened.

SMILES	KCC2 mod	KCNK9 block	KCNK3 inh	KCNQ1 block	KCNQ1 act	hERG rescue	KCC2 sec1	KCC2 bumet counter	KCC2 secondary2	HEK counter1	KCC2 retest ouab	HEK293 Tl flux2
COc1ccc2[nH]c3c(c2c1)CCN1C(=O)C(CC(=O)NCCCn2ccnc2)C[C@H](C(=O)N2CCCCC2)[C@@]31CCc1ccccc1 (stereo not given in full)	/	/	.	/	/	/	/	/	/	/	/	/
CC(=O)NC1=NN(C(C)=O)C2(S1)C(=O)N(C(C)C)c1ccc(C)cc12 (stereo not given)	/	.	.	.	.	.	.	.	.	.	.	.
CC(C)(C)c1ccc(NC(=S)NCc2cccs2)cc1	.	.	.	.	.	.	/	/	/	/	/	/
Cc1nc(N2CCCCC2)c2c(C)c(C(=O)Nc3ccccc3C(F)(F)F)sc2n1	.	.	.	.	.	.	/	/	/	/	/	/
Cc1ccc(C(=O)NC(=S)NNS(=O)(=O)c2ccc(C)cc2)cc1	6.17	.	.	.	.	.	0.0173	0.0234	.	0.00924	.	0.0124
Cc1nc(N2CCN(Cc3ccccc3)CC2)nc2c1C(=O)CCC2	-2.9	.	.	.	.	.	.	.	?	.	0.015	.
CCOC(=O)N1CCN(C(=S)NC(=O)c2c(-c3c(Cl)cccc3Cl)noc2C)CC1	11	.	.	.	.	.	?	0.033	?	0.018	0.032	0.019
COc1cc(C(=O)N2CCN(C(=O)c3cc(-c4ccc(Br)cc4)n[nH]3)CC2)cc(OC)c1OC	/	.	.	.	.	.	/	/	/	/	/	/
O=C(C1CCCN(S(=O)(=O)c2cccc3nsnc23)C1)N1CCc2ccccc2C1 (stereo not given)	-3.2	.	.	.	.	.	.	.	.	.	.	.
CSc1ccccc1OCc1cc(C(=O)N2CCNC(=O)C2)no1	/	.	.	.	.	.	/	/	/	/	/	/
Cc1onc(-c2ccccc2)c1C(=O)N(C)CC(=O)Nc1ccc(F)c(F)c1F	/	/	.	/	/	/	/	/	/	/	/	/
Cn1cnc2c1c(=O)[nH]c(=O)n2C	.	.	/	.	.	.	.	.	.	.	.	.
CN1CCN(CCCNC(=O)c2ccc(/C=C3\Sc4ccccc4N(Cc4ccc(F)cc4)C3=O)cc2)CC1	2.7	.	.	6	.	.	.	.	.	.	.	.
O=C(CCn1c(=O)[nH]c2ccsc2c1=O)N(CCc1ccccc1)Cc1ccccc1	/	.	.	.	.	.	.	.	.	.	?	.
CC(C)(C)c1cc(C(=O)NNC(=O)c2ccc(Cl)cc2)no1	94	.	.	.	18	5.7	0.037	0.1	0.05	0.057	?	0.026
CCOC(=O)CNC(=O)C(Cc1ccccc1)NC(=O)OCc1ccccc1 (stereo not given)	-5.5	.	.	.	.	.	.	.	0.025	.	?	.
Cc1ccc(S(=O)(=O)Oc2ccc3ccc(O)cc3c2)cc1	/	.	.	.	.	.	/	/	/	/	/	/
CCOC(=O)c1cc2c(c(CCO)n1)[C@H](CCO)N(S(=O)C(C)(C)C)C2 (stereo not given in full)	/	/	.	/	/	/	/	/	/	/	/	/
Cc1ccc(CSCCNC(=O)c2ccc(C)cc2)cc1	-3.8	.	.	.	.	.	.	.	0.0239	.	0.0164	.
O=c1ccc(N=Nc2ccccc2)ccc1O	151	.	.	.	79	49	0.012	0.12	0.12	0.11	0.12	0.11
COc1ccc(CCN2CC(C(=O)N(C)Cc3ccc(C)o3)CCC2=O)cc1 (stereo not given)	/	.	.	.	.	.	/	/	/	/	/	/
C=CCSc1nc2ccccc2c(=O)n1Cc1ccccc1	.	.	.	.	.	.	/	/	/	/	/	/
Cc1ccc(S(=O)(=O)N(C)c2nc3ccccc3[nH]c2=S)cc1	88.6	.	.	.	.	.	0.0387	0.0866	?	0.0648	0.0651	0.0192
COc1ccccc1C(=O)NNC1=C(C(=O)C(F)(F)F)CCC1	4.9	.	.	.	.	.	.	0.044	0.043	0.038	0.041	0.036
Cc1ccc(C(=O)CSc2ncnc3sc4c(c23)CCC(C)C4)cc1 (stereo not given)	4.19	.	.	.	.	.	?	0.0374	.	?	?	.
SMILES	KCC2 mod	KCNK9 block	KCNK3 inh	KCNQ1 block	KCNQ1 act	hERG rescue	KCC2 sec1	KCC2 bumet counter	KCC2 secondary2	HEK counter1	KCC2 retest ouab	HEK293 Tl flux2
O=C(CNC(=O)/C(=C/c1ccccc1)NC(=O)c1ccc(Br)cc1)OCc1ccccc1	-6.9	.	.	.	.	.	.	.	0.022	.	0.011	.
CCOC(=O)c1cnc(-n2nc(C)cc2C)nc1NNc1ncc(-c2ccccc2)cn1	8.53	.	/	.	.	.	.	0.0243	.	0.0173	0.0269	0.0207
O=C(OCc1nnc(-c2ccccc2)o1)C1CCN(C(=O)c2ccc(Cl)cc2)CC1	/	/	.	/	/	/	/	/	/	/	/	/
Nc1nc(SCC(=O)Nc2ccc(Cl)cn2)n[nH]1	13	.	.	.	.	.	.	.	.	.	.	.
CC(C)OC(=O)CSc1nc(C(C)C)nc2ccccc12	.	.	.	.	.	.	/	/	/	/	/	/
COC(=O)c1ccc(C(=O)OC)c(NC(=O)CCS(=O)(=O)Cc2ccccc2)c1	/	.	.	.	.	.	/	/	/	/	/	/
Cc1cccc(Cc2nnc(CCC(=O)N(C)C3CCOC3)o2)c1 (stereo not given)	.	.	.	.	.	.	/	/	/	/	/	/
O=C(N/N=C/c1ccccc1)c1ccc(OCc2ccccc2)cc1	.	.	.	.	.	.	/	/	/	/	/	/
COC(=O)c1sc(-c2ccccc2)cc1NC(=O)c1ccc(F)cc1	.	.	.	.	.	.	/	/	/	/	/	/

Source: PubChem (several laboratories)
